XiGFP reactiv: reactivates the inactive X chromosome in mouse fibroblasts | XiGFP mouse fibroblasts, % GFP-positive cells imaging, 3 d; cells co-treated with 5-aza-dC sensitizer; scaled so ellipticine positive control = 100% | activation, % at 7.58 µM | actives 0.055% (n = 360,000) | AID 743238;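 active = mean normalized replicate activation at least 10% and every replicate at or above 10%; inconclusive = only one of the two criteria met; inactive = mean below 10% and not all replicates reach 10%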
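material = 68-5-11 XiGFP fibroblast line | medium = DMEM plus 5-aza-dC sensitizer | schedule = 3 days compound exposure | benchmarks = positive control ellipticine, 6 µM final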
NSD2 inh: blocks human histone methyltransferase NSD2 | O96028 | NSD2 peptide methylation, AlphaScreen, 120 min | inhibition, % at 12.5 µM | actives 0.54% (n = 310,000) | AID 743445; in the data active = inhibition above about 50%
SR-BI DiI inh: inhibitors of mouse SR-BI mediated HDL lipid uptake; Q61009; actives 0.96% (n = 320,000); inhibition, % at 12.5 µM; ldlA[mSR-BI] CHO cells, DiI-HDL uptake fluorescence, 3 h;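 active = mean replicate inhibition of at least 70% and a set share of replicates each scoring 70 or more; inconclusive = meets just one of the two criteria; inactive = fails both criteria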
Target sequence (Q61009 whole entry, looked up): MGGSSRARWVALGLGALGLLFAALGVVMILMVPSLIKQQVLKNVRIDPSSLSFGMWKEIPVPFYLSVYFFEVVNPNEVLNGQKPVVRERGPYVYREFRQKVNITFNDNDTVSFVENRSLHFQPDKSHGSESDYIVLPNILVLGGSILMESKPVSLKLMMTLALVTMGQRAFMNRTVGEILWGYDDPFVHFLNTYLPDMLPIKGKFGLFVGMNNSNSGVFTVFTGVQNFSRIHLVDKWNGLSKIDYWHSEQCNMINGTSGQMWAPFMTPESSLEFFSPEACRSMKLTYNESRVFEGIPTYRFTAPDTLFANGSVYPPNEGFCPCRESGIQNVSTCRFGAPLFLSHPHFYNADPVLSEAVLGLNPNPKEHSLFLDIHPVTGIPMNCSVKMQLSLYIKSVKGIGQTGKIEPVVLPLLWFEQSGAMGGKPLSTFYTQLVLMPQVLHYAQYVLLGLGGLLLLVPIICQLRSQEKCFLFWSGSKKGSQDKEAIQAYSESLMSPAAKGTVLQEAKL
HGIII-sPLA2 inh: Blocks human group III sPLA2 activity; Q9NZ20; actives 0.56% (n = 370,000); QFRET BODIPY PC-A2 liposome hydrolysis, fluorescence; AID 743126; inhibition, % at 12.2 µM;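 active = inhibition above mean plus 3 SD of compounds lying within the high and low control bounds, cut at about 19% in these data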
ARNT-TACC3 inh: disruptors of human ARNT/TACC3 interaction | Q9Y6A5 | AlphaScreen His-ARNT PAS-B/GST-TACC3 binding, luminescence; TACC3 fragment carries E629A point mutation | inhibition, % at 9.99 µM | actives 0.66% (n = 390,000);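 active = mean inhibition of replicates at least 50% and at least half of replicates each reaching 50%; inconclusive = half or more replicates reach 50% but mean below 50%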
SR-BI uptake up: enhances SR-BI lipid uptake from DiI-HDL; CHO ldlA[mSR-BI] cells, DiI-HDL uptake fluorescence, 3 h; 100 = double the neutral-control signal; activation, % at 12.5 µM; actives 0.096% (n = 320,000);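 active = mean replicate activation of at least 60% and every replicate at or above 60%; inconclusive = mean or all-replicate condition met, but not both; inactive = mean below 60% and not all replicates reaching 60%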
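Assay system: LDL receptor-deficient CHO ldlA cells overexpressing murine SR-BI / Medium: BSA-supplemented, HEPES-buffered Ham's F12, pH 7.4 / Probe or stimulus: DiI-labelled HDL at 10 µg/mL final / Timing: compound with DiI-HDL co-incubation, 3 h at 37 °C / Technique: bottom-read cell fluorescence after medium removal, ex 550/em 595 nm / Measure: HDL uptake via cellular fluorescence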
Each line names hits and unclear results; the compound was inactive in the other large screens. Shown are actives, neighbours in structure and some others; about 2% of the full set was active somewhere.

COC(=O)/C(=C\Nc1ccc(Cl)cc1Cl)NC(=O)c1ccc(OC)cc1	SR-BI DiI inh 83 (no result: XiGFP reactiv)
O=C(COc1ccccc1)NCC(=O)N/N=C/c1ccc(Br)cc1	none
N#Cc1sc2nc(-c3cccs3)cc(-c3ccccc3)c2c1N	SR-BI DiI inh 84 (no result: XiGFP reactiv)
N#Cc1ccccc1CN1C(=O)NC2(CCCCCC2)C1=O	none
CC(C)c1ccccc1NC(=O)Nc1nc(C(N)Cc2ccc(C(F)(F)F)cc2)cs1 (centres undefined)	none (no result: SR-BI DiI inh, ARNT-TACC3 inh, SR-BI uptake up)
O=C(NNC(=O)c1cc2ccccc2cc1O)c1cccs1	SR-BI DiI inh 115 (no result: ARNT-TACC3 inh)
Cn1c(SCC(=O)c2ccccc2)nnc1-c1ccc(O)cc1	none (no result: XiGFP reactiv)
COC(=O)c1cccc(NC(=O)Nc2ccccc2OC)c1	SR-BI DiI inh 81
Cc1cc(NC(=O)COC(=O)c2cc([N+](=O)[O-])ccc2N2CCOCC2)ccc1Br	SR-BI DiI inh 71
CC(C)C(=O)NNC(=O)c1ccccn1	ARNT-TACC3 inh 51
CCN1/C(=C/c2ccc3ccccc3[n+]2CC)C=Cc2ccccc21	SR-BI DiI inh 87, HGIII-sPLA2 inh 33 (no result: XiGFP reactiv, NSD2 inh)
Cc1ccc2c(c1)/C(=C/c1ccc(F)cc1)C(=O)N2	none
CCOc1ccc(C(=O)Nc2cccc(-c3nc4cccnc4o3)c2)cc1Cl	SR-BI DiI inh 83 (no result: XiGFP reactiv, HGIII-sPLA2 inh)
CN(C)c1nc(N)c(C#N)c(C#N)c1C#N	none
O=C(NCc1ccccc1)c1cccc2c1C(=O)c1ccc(/C=C/c3ccccc3)cc1S2(=O)=O	XiGFP reactiv 18 (no result: NSD2 inh)
CCCn1c(CN2CCN(C(=O)OCC)CC2)nc2cc(NC(=O)C(C)C)ccc21	none
CCc1sc(C(=O)Nc2ccc(NC(C)=O)cc2)cc1C	none
Cc1c(Cl)cccc1NC(=S)N(CCN(C)C)C(C)c1ccccn1 (centres undefined)	ARNT-TACC3 inh 54 (no result: XiGFP reactiv)
COCCCNC(=O)CN(c1cccc(Cl)c1)S(C)(=O)=O	SR-BI uptake up 527 (no result: XiGFP reactiv)
COCC#Cc1ccc2c(c1)O[C@@H](CN(C)C(=O)c1ccccc1)[C@H](C)CN([C@H](C)CO)S2(=O)=O	none (no result: NSD2 inh, SR-BI DiI inh, HGIII-sPLA2 inh, SR-BI uptake up)
CCOC(=O)c1sc2nc(C)nc(N3CCCCC3C)c2c1C (centres undefined)	none
Cn1cc(C(=O)c2ccc(Cl)cc2Cl)cc1C(=O)N/N=C(\N)COc1ccc(Cl)cc1Cl	SR-BI DiI inh 83 (no result: XiGFP reactiv, NSD2 inh)
O=C(COC(=O)c1cc([N+](=O)[O-])ccc1N1CCOCC1)Nc1cc(F)ccc1F	SR-BI DiI inh 85
COc1ccc(OC)c(C(=O)COC(=O)C(CCSC)NC(=O)COc2ccccc2)c1 (centres undefined)	none
COc1ccccc1C/C(N)=N/OC(=O)c1cccc([N+](=O)[O-])c1C	none
CC(Sc1nc(-c2ccccc2)cc(C(F)(F)F)n1)C(=O)NCCN1CCOCC1 (centres undefined)	SR-BI DiI inh 73 (no result: XiGFP reactiv)
Cc1cccc(C)c1NC(=O)CN1CCN(C(=O)CCC(=O)N2CCC(c3ccccc3)=N2)CC1	none (no result: SR-BI DiI inh, ARNT-TACC3 inh, SR-BI uptake up)
COc1ccc(OCC(=O)NNC(=O)c2ccccn2)cc1	ARNT-TACC3 inh 67 (no result: XiGFP reactiv)
Cc1[nH]n(-c2ccccc2)c(=O)c1N=Nc1ccccc1C(=O)O	none
CC1CN(C(=O)COC(=O)/C=C/c2ccc(C(F)(F)F)cc2)CC(C)O1 (centres undefined)	none
CC(=O)c1cccc(Nc2nc(-c3sc(N)nc3C)cs2)c1	none
COc1ccc2cc(C(c3nnnn3C3CCCCC3)N3CCCCCC3)c3nnnn3c2c1 (centres undefined)	SR-BI DiI inh 80 (no result: XiGFP reactiv, ARNT-TACC3 inh)
Cc1oc2c(C)c3oc(=O)c(CCC(=O)O)c(C)c3cc2c1-c1ccccc1	ARNT-TACC3 inh 26
CC1CCc2c(sc(N)c2C(N)=O)C1 (centres undefined)	none (no result: XiGFP reactiv)
O=C(/C(C=Nc1cc2c(oc1=O)CCCC2=O)=C(\O)c1ccccc1)c1ccccc1	none
CN(CC(=O)NCCN1CCOCC1)S(=O)(=O)c1ccc(Cl)cc1	none
N#C[C@@H]1[C@H](c2ccc(C3=CCCC3)cc2)[C@H](CO)N1C(=O)NC1CCCC1	none (no result: NSD2 inh, SR-BI DiI inh, HGIII-sPLA2 inh, SR-BI uptake up)
CCCN1C[C@H](C)[C@H](OC)CN(C)C(=O)c2ccc(NC(=O)CC(F)(F)F)cc2OC[C@@H]1C	none (no result: NSD2 inh, SR-BI DiI inh, HGIII-sPLA2 inh, ARNT-TACC3 inh, SR-BI uptake up)
CCOC(=O)C1=C(C)c2ccccc2N(C(=O)OC)C1(C)C(=O)OCC (centres undefined)	none (no result: NSD2 inh)
CCOC(=O)CCCCC(=O)c1[nH]c(=O)[nH]c1CSc1nc(C)cc(C)n1	none (no result: XiGFP reactiv, NSD2 inh)
Cc1nnc(SCC(=O)NNC(=O)CC#N)[nH]c1=O	ARNT-TACC3 inh 48
CC(=O)COc1ccc2c(-c3ccccc3)cc(=O)oc2c1C	SR-BI DiI inh 72
COc1cc(C(=O)N/N=C/c2ccsc2C)cc(OC)c1OC	none (no result: XiGFP reactiv)
Cc1nc(NC(=O)C(Cl)Cl)sc1C(=O)N(C)C	XiGFP reactiv 12
CC(O)CCC(=O)NNC(=S)Nc1ccccc1 (centres undefined)	none
Cc1ccc(C)c(C(C)NC(=O)C2CC=CCC2C(=O)O)c1 (centres undefined)	none
Cc1ccc(S(=O)(=O)Nc2ccccc2N=Cc2c(F)c(F)c(F)c(F)c2F)cc1	SR-BI DiI inh 92
COc1ccc(CCNC(=O)c2ccc(N3CCCCS3(=O)=O)cc2)cc1OC	SR-BI DiI inh 79 (no result: ARNT-TACC3 inh)
COCC(=O)Nc1nc2n(n1)C(c1ccc(Cl)cc1)CC(c1ccc(OC)cc1)N2 (centres undefined)	SR-BI DiI inh 74 (no result: XiGFP reactiv)
N#Cc1ccc(NC(=O)Nc2ccc(Oc3ccc(NC(=O)Nc4ccc(C#N)cc4)cc3)cc2)cc1	SR-BI DiI inh 87 (no result: NSD2 inh)
O=C(C[C@H]1CC[C@@H]2[C@H](COC[C@@H](O)CN2S(=O)(=O)c2ccccc2)O1)NCCN1CCCCC1	none (no result: NSD2 inh, SR-BI DiI inh, HGIII-sPLA2 inh, SR-BI uptake up)
Cc1ccc(C(=O)NCCc2nnc3ccc(SCC(=O)N4CCCC4)nn23)cc1	none
COc1ccc(C(OC(=O)c2ccco2)C(=O)NC2CCCC2)cc1OC (centres undefined)	none
CCOc1cc(C(=O)Nc2cc(C(=O)OC)ccc2C)ccc1OCC(=O)N1CCOCC1	SR-BI DiI inh 73
CS(=O)Cc1cc(Sc2ccccc2)nc(-c2cccnc2)n1 (centres undefined)	none
CCOC(=O)C(=Cc1ccc(-c2ccsc2C(=O)OC)o1)C(=O)OCC	SR-BI DiI inh 76 (no result: XiGFP reactiv)
COc1cc(C2=NOC(C(=O)N3CCN(c4ccc(F)cc4)CC3)C2)cc(OC)c1OC (centres undefined)	SR-BI DiI inh 79 (no result: XiGFP reactiv)
Cc1cc(N2CCCN(C)CC2)n2nc(C)nc2n1	none (no result: XiGFP reactiv, SR-BI DiI inh, ARNT-TACC3 inh, SR-BI uptake up)
O=C(Nc1cccc(-n2cccn2)c1)C1CCCN(Cc2ccc(C#CCCO)cc2)C1 (centres undefined)	none (no result: SR-BI uptake up)

High-throughput results: PubChem, several laboratories
